This is an account of results in ChEMBL document CHEMBL1759959, “Synthesis and antitumor activity of 10-arylcamptothecin derivatives” (Bioorg Med Chem Lett, 2011).

pIC50: −log10 of the molar value. Calls of active or inactive are those of the source. The rule behind the calls is not given here.

One data set has as its system HL-60. As to the kind of experiment: Cytotoxicity against human HL60 cells after 3 days. Format: functional, cell-based. The method in brief:
(§1)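 HL60 (leukaemia), A549 (lung) and BEL-7402 (liver) human tumour cells exposed to compounds for 3 days; viability read by MTT assay and SRB assay; IC50 (half-maximal inhibitory concentration) reported.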

The test system of data set [1] is A549. Kind of data set: Cytotoxicity against human A549 cells after 3 days. In kind it is functional, cell-based. The method in brief:
as §1

Another data set relates to Bel-7402. Kind of data set: Cytotoxicity against human Bel7402 cells after 3 days. Format: functional, cell-based. Put shortly: as §1
In data set [2] the test system is A549. As to the kind of experiment: Cell cycle arrest in human A549 cells assessed as accumulation at S phase at 12.5 uM after 24 hrs by flow cytometry (reference value: 27.52%). In kind it is functional. A general note: A flow cytometer gives signals particle by particle.
Data set [3] relates to A549. As to the kind of experiment: Cell cycle arrest in human A549 cells assessed as accumulation at G2/M phase at 12.5 uM after 24 hrs by flow cytometry (reference value: 10.34%). In kind it is functional.
Data set [4] has as its system A549. Kind of data set: Cell cycle arrest in human A549 cells assessed as accumulation at G0/G1 phase at 50 uM after 24 hrs by flow cytometry (reference value: 62.14%). Format: functional.
Data set [5] has as its system A549. Kind of data set: Cell cycle arrest in human A549 cells assessed as accumulation at S phase at 50 uM after 24 hrs by flow cytometry (reference value: 27.52%). In kind it is functional.
Data set [6] concerns A549. Kind of data set: Cell cycle arrest in human A549 cells assessed as accumulation at G2/M phase at 50 uM after 24 hrs by flow cytometry (reference value: 10.34%). In kind it is functional.
Data set [7] relates to A549. As to the kind of experiment: Cell cycle arrest in human A549 cells assessed as accumulation at G0/G1 phase at 12.5 uM after 24 hrs by flow cytometry (reference value: 62.14%). In kind it is functional.
The subject of data set [8] is A549. As to the kind of experiment: Cell cycle arrest in human A549 cells assessed as accumulation at S phase at 25 nM after 24 hrs by flow cytometry (reference value: 27.52%).
Data set [9] has as its system A549. As to the kind of experiment: Cell cycle arrest in human A549 cells assessed as accumulation at G2/M phase at 25 nM after 24 hrs by flow cytometry (reference value: 10.34%).
Data set [10] deals with A549. Kind of data set: Cell cycle arrest in human A549 cells assessed as accumulation at G0/G1 phase at 25 nM after 24 hrs by flow cytometry (reference value: 62.14%).
The nature of data set [11]: Chemical stability of the compound in phosphate saline buffer at pH 7.4 at 50 umol/L by HPLC analysis. Format: physicochemical. The settings on record: pH 7.4, 50 µM. Put shortly:
(§2)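 Lactone stability followed by HPLC with fluorescence detection; drug at 50 μmol/L incubated at pH 7.4, 37 °C in PBS, PBS with human serum albumin, or human blood; each point mean of three determinations, uncertainty 10% or less.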

Data set [12] is described as follows: Chemical stability of the compound in phosphate saline buffer at pH 7.4 at 50 umol/L by HPLC analysis in presence of HAS. Format: physicochemical. The settings on record: pH 7.4, 50 µM. The method in brief:
as §2

The nature of data set [13]: Chemical stability of the compound in phosphate saline buffer at pH 7.4 at 50 umol/L by HPLC analysis in presence of human blood. Format: physicochemical. The settings on record: pH 7.4, 50 µM. The method in brief: as §2
Data set [14] deals with T1, DNA topoisomerase 1 (Homo sapiens) (UniProt P11387).
T1 sequence (whole entry): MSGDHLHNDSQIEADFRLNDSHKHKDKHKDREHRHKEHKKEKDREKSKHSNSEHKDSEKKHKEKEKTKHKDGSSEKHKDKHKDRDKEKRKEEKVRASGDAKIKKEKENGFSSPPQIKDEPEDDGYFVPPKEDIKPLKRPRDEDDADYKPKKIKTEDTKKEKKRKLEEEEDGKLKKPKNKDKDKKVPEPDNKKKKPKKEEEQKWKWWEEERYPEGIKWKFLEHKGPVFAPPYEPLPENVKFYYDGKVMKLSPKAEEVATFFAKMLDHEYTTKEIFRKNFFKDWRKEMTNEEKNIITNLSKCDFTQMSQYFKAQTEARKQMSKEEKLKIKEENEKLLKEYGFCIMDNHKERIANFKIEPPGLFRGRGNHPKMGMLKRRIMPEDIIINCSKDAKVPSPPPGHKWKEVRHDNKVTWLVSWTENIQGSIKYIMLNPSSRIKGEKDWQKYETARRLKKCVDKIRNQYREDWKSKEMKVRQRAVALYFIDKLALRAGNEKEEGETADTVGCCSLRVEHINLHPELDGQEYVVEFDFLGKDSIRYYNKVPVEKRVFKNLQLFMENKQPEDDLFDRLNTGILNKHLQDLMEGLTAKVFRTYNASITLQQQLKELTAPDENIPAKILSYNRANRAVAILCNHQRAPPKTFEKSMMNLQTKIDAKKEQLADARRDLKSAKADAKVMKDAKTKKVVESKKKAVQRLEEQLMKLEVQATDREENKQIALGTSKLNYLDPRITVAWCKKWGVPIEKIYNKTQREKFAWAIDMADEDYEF
As to the kind of experiment: Inhibition of topoisomerase 1-mediated relaxation of supercoiled pBR322 DNA at 6.25 to 100 uM after 30 mins by […]. Put shortly: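 Supercoiled pBR322 DNA incubated with topoisomerase I (1 unit) with or without drug, 37 °C, 30 min; stopped with 10% SDS; products resolved on 1% agarose gel, supercoiled versus relaxed bands scored; camptothecin as reference.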

A word on the pIC50: it is the negative decadic logarithm of the IC50, by convention in mol/L. High values mean a small IC50, low ones a large IC50. `CC[C@@]1(O)C(=O)OCc2c1cc1n(c2=O)Cc2cc3cc(-c4cccs4)ccc3nc2-1`: the negative logarithm of the IC50 (pIC50) in the data set on HL-60 (Homo sapiens, HL-60, 72 h) is 7.32; in the data set on A549 [1] (Homo sapiens, A549, 72 h), 8.00; with Bel-7402 (Homo sapiens, Bel-7402, 72 h) it was 7.10.
Consider `CC[C@@]1(O)C(=O)OCc2c1cc1n(c2=O)Cc2cc3cc(-c4cccc(C(=O)OC)c4)ccc3nc2-1`, for which the pIC50 in the data set on HL-60 (Homo sapiens, HL-60, 72 h) is 7.31; with A549 [1] (Homo sapiens, A549, 72 h), 7.64; with Bel-7402 (Homo sapiens, Bel-7402, 72 h), 5.29.
Take `CC[C@@]1(O)C(=O)OCc2c1cc1n(c2=O)Cc2cc3cc(-c4ccccc4Cl)ccc3nc2-1`: the pIC50 in the data set with HL-60 (Homo sapiens, HL-60, 72 h) is 6.23; with A549 [1] (Homo sapiens, A549, 72 h), 5.95; with Bel-7402 (Homo sapiens, Bel-7402, 72 h), 5.61.
On the same counts, the results for `CC[C@@]1(O)C(=O)OCc2c1cc1n(c2=O)Cc2cc3cc(-c4ccccc4N(C)C)ccc3nc2-1` are 6.80, 6.64 and 5.82.
On the same counts, the results for `CC[C@@]1(O)C(=O)OCc2c1cc1n(c2=O)Cc2cc3cc(-c4cnc5ccccc5c4)ccc3nc2-1` are 5.84, 5.23 and 5.18.
Turning to `CC[C@@]1(O)C(=O)OCc2c1cc1n(c2=O)Cc2cc3cc(-c4cccnc4)ccc3nc2-1`, the pIC50 in the data set with HL-60 (Homo sapiens, HL-60, 72 h) was 7.49; in the data set on A549 [1] (Homo sapiens, A549, 72 h), 7.17; in the data set on Bel-7402 (Homo sapiens, Bel-7402, 72 h), 6.42.
On the same counts, the results for `CC[C@@]1(O)C(=O)OCc2c1cc1n(c2=O)Cc2cc3cc(-c4ccc(O)cc4)ccc3nc2-1` are 7.70, 6.85 and 5.98.
Regarding `CC[C@@]1(O)C(=O)OCc2c1cc1n(c2=O)Cc2cc3cc(-c4ccncc4)ccc3nc2-1.Cl`, the Activity in the data set with A549 [2] was found to be 15.74%; with A549 [3], 28.07%; in the data set on A549 [4] it was 19.91%; in the data set on A549 [5], 0%; in the data set on A549 [6], 80.09%; with A549 [7], 56.19%. Moreover, the figures for the Activity in the data set with A549 [8], in the data set with A549 [9] and with A549 [10] were 22%, 46.71% and 31.29%, respectively. Also, the values for the pIC50 in the data set on HL-60 (hl-60), in the data set with A549 [1] (a549) and in the data set on Bel-7402 (bel-7402) were 7.68, 7.21 and 6.34, respectively.
On to `CC[C@@]1(O)C(=O)OCc2c1cc1n(c2=O)Cc2cc3cc(-c4cccc(Cl)c4)ccc3nc2-1`, for which the pIC50 with HL-60 (Homo sapiens, HL-60, 72 h) was 7.00; in the data set on A549 [1] (Homo sapiens, A549, 72 h), 7.17; in the data set on Bel-7402 (Homo sapiens, Bel-7402, 72 h), 6.03.
With `CC[C@@]1(O)C(=O)OCc2c1cc1n(c2=O)Cc2cc3c(CN(C)C)c(O)ccc3nc2-1` [TOPOTECAN], the negative logarithm of the IC50 (pIC50) with HL-60 (Homo sapiens, HL-60, 72 h) is 7.28; in the data set on A549 [1] (Homo sapiens, A549, 72 h), 7.15; with Bel-7402 (Homo sapiens, Bel-7402, 72 h), 6.33. For the same compound, the Activity amounted to 24.95% in the data set on A549 [8], 35.02% in the data set on A549 [9] and 40.04% in the data set with A549 [10].
For the compound `CC[C@@]1(O)C(=O)OCc2c1cc1n(c2=O)Cc2cc3cc(-c4ccc(C(=O)OC)cc4)ccc3nc2-1`, the pIC50 with HL-60 (Homo sapiens, HL-60, 72 h) is 6.55; with A549 [1] (Homo sapiens, A549, 72 h) it was 6.29; in the data set on Bel-7402 (Homo sapiens, Bel-7402, 72 h), 6.19.
In the case of `CC[C@@]1(O)C(=O)OCc2c1cc1n(c2=O)Cc2cc3cc(-c4ccc(Cl)cc4)ccc3nc2-1`, the negative logarithm of the IC50 (pIC50) in the data set with HL-60 (Homo sapiens, HL-60, 72 h) is 6.52; in the data set with A549 [1] (Homo sapiens, A549, 72 h) it was 6.49; in the data set on Bel-7402 (Homo sapiens, Bel-7402, 72 h), 5.51.
`CC[C@@]1(O)C(=O)OCc2c1cc1n(c2=O)Cc2cc3cc(-c4cccc(N(C)C)c4)ccc3nc2-1`: the negative logarithm of the IC50 (pIC50) in the data set with HL-60 (Homo sapiens, HL-60, 72 h) is 7.89; in the data set with A549 [1] (Homo sapiens, A549, 72 h) it was 7.40; with Bel-7402 (Homo sapiens, Bel-7402, 72 h), 6.74.
On the same counts, the results for `CC[C@@]1(O)C(=O)OCc2c1cc1n(c2=O)Cc2cc3cc(-c4ccc(OC)cc4)ccc3nc2-1` are 6.11, 6.30 and 5.23.
For the compound `CC[C@@]1(O)C(=O)OCc2c1cc1n(c2=O)Cc2cc3cc(-c4ccncc4)ccc3nc2-1` [listing 1 of 2 here], the Activity is listed as 18.18% with A549 [2]; 22.22% in the data set on A549 [3]; 22.33% in the data set on A549 [4]; 14.24% in the data set on A549 [5]; 63.43% in the data set on A549 [6]; 59.61% in the data set on A549 [7]. In addition, the Activity was 16.74% with A549 [8], 38.41% in the data set with A549 [9] and 44.85% in the data set on A549 [10]. The negative logarithm of the IC50 (pIC50) in the data set with HL-60 (hl-60) is 8.05; with A549 [1] (Homo sapiens, A549, 72 h), 7.17; with Bel-7402 (Homo sapiens, Bel-7402, 72 h), 6.38. In addition, the Stability result in data set [11], in [12] and in data set [13] was “Stable” each time.
For `CC[C@@]1(O)C(=O)OCc2c1cc1n(c2=O)Cc2cc3cc(-c4ccsc4)ccc3nc2-1`, the pIC50 in the data set on HL-60 (Homo sapiens, HL-60, 72 h) was 7.43; with A549 [1] (Homo sapiens, A549, 72 h), 7.92; in the data set on Bel-7402 (Homo sapiens, Bel-7402, 72 h), 6.64.
In the same order, the values of `CC[C@@]1(O)C(=O)OCc2c1cc1n(c2=O)Cc2cc3cc(-c4ccc(C(=O)O)cc4)ccc3nc2-1` are 5.84, 4.94 and 4.86.
Turning to `CC[C@@]1(O)C(=O)OCc2c1cc1n(c2=O)Cc2cc3cc(-c4ccncc4)ccc3nc2-1` [listing 2 of 2 here], in data set [14], the inhibition entry is “Active”.
For the compound `CC[C@@]1(O)C(=O)OCc2c1cc1n(c2=O)Cc2cc3cc(-c4ccc(N(C)C)cc4)ccc3nc2-1`, the pIC50 was 5.54 in the data set with HL-60 (Homo sapiens, HL-60, 72 h); 5.57 with A549 [1] (Homo sapiens, A549, 72 h); 4.44 in the data set with Bel-7402 (Homo sapiens, Bel-7402, 72 h).
